Fewer inactive variants are shown than the library holds.
B1: tRNA (parent)
chain: GUUCCGUUGGCGUAAUGGUAACGCGUCUCCCUCCUAAGGAGAAGACUGCGGGUUCGAGUCCCGUACGGAACG

Variants of: B1
Test: yeast fitness relative to wild type (ratio to wild type); higher = fitter; tRNA-Arg(CCU), competitive growth, 37 C, YPD
Procedure, shortened: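 For this measurement, the tRNA-Arg(CCU) gene was varied by chemical synthesis at a 3% per-site mutation rate across 69 sites, and each variant was placed at the native genomic locus in Saccharomyces cerevisiae. The pooled strains went through a 24-hour competition in YPD at 37°C in six parallel replicates, with amplicons from start and end populations read by 100-nucleotide paired-end sequencing. Darwinian fitness relative to wild type followed from the change in each genotype's frequency. Genotypes needed ≥ 100 starting reads, and estimates < 0.5 were set to 0.5.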

With GUUCCGUUGGCGUAAUGGUAACGCCUCUCCCUCCUAAGGAGAAGACUGCGGGUUCGUGUCCCGUACGGAACG [G25C A57U] as the variant, how does the yeast fitness read?
Its yeast fitness is 0.659.

For GUUCCGUUGGCGUAAUGGUAACGCAUCUCCCCCCUAAGGAGAAGACUGCGGGUUCGAGUCCCGUACGGAACG [G25A U32C], which yeast fitness is on record?
The yeast fitness was 0.832.

Which yeast fitness does the source give for GUUCCGUUGGCGUAAUGGUAACGCCUCUCCCUCCUAAGGAGAGGACUGCGGGUUCGAGUCUCGUACGGAACG [G25C A43G C61U] here?
The yeast fitness was 0.623.

With GUUCCGUUGGCGUAAUGGUAACGCAUCUCCUUCCUAAGGAGAAGACUGCGGGUUCGAGUCCCGAACGGAACG [G25A C31U U64A] as the variant, how does the yeast fitness read?
The yeast fitness was 0.642.

With GUUCCGUUGGCGUAAUGGUAACGCAUCUCCCUCCUAAGGAGAAGACUGCGGGUUCGACUCCCGUGCGGAACG [G25A G58C A65G] as the variant, how does the yeast fitness read?
Its yeast fitness is 1.04.

With GUUCCGUUGGCGUAAUGGUAACGCAUCUCCCUCCUAAGGAGAAGAUUGCGGGUUCGAGUCCCGUAUGGAACG [G25A C46U C66U] as the variant, how does the yeast fitness read?
The yeast fitness was 0.778.

With GUUCCGUUGGCGUAAUGGUAACGCAUCGCCCUCCUAAGGAGAAGACUGCGGGUUCGAAUCCCGUAGGGAACG [G25A U28G G58A C66G] as the variant, how does the yeast fitness read?
The yeast fitness was 0.61.

Which yeast fitness does the source give for GUUCCGUUGGCGUAAUGGUAACGCAUCUCCCUCCUAAGGAGAAGACUGCCGGUUCGAGUCCCGUACGGAACG [G25A G50C] here?
Its yeast fitness is 0.929.

Which yeast fitness does the source give for GUUCCGUUGGCGUAAUGGUAACGCAUCUCCCUCGUAAGGAGAAGACUGCGGGUUCGAGUCCCGUACAGAACG [G25A C34G G67A] here?
The yeast fitness was at most 0.5.

For GUUCCGUUGGCGUAAUGGUAACGCAUCUCCCUCCUAAGGAGAAGACUACGGGUUCGAGUCCCGUACGGAUCG [G25A G48A A70U], which yeast fitness is on record?
The yeast fitness was 0.81.

With GUUCCGUUGGCGUAAUGGUAACGCAUCCCCCUCCUAAGGAGAAGACUGCGGGUUCGAGUCCCGUACGGAACG [G25A U28C] as the variant, how does the yeast fitness read?
The yeast fitness was 0.891.

Which yeast fitness does the source give for GUUCCGUUGGCGUAAUGGUAACGCAUCUCCCUCCUAAGGAAAAGACUGCGGGUUCGAGUGCGGUGCGGAACG [G25A G41A C60G C62G A65G] here?
Its yeast fitness is at most 0.5.

With GUUCCGUUGGCGUAAUGGUAACGCAUCGCCCUGCUAAGGAGAAGCCUGCGGGUUCGAGUCCCGUACGGAACG [G25A U28G C33G A45C] as the variant, how does the yeast fitness read?
Its yeast fitness is at most 0.5.

Which yeast fitness does the source give for GUUCCGUUGGCGUAAUGGUAACGCCUCUCCCUCCUAAGGCGAAGACUGCGGGUUCGAGUCCCAUACGGAACG [G25C A40C G63A] here?
Its yeast fitness is 0.69.

Which yeast fitness does the source give for GUUCCGUUGGCGUAAUGGUAACGCAUCUCCCUCCUAAGAAGAAGACUGCGGGUUCGAGUCCCGUACGGAACG [G25A G39A] here?
Its yeast fitness is 0.973.

Which yeast fitness does the source give for GUUCCGUUGGCGUAAUGGUAACGCAUCUCCCUCAUAAGGUGAAGACUGCGGGUUCGAGUCCCGUACGGAACG [G25A C34A A40U] here?
The yeast fitness was at most 0.5.

Which yeast fitness does the source give for GUUCCGUUGGCGUAAUGGUAACGCAUCACCCUCCUAAGGAGAAGACUGCGGGUUCGAGUCUCGUACCGAACG [G25A U28A C61U G67C] here?
The yeast fitness was at most 0.5.

Which yeast fitness does the source give for GUUCCGUUGGCGUAAUGGUAACGCCUCUCCCUCCUGAGGAGAAGACUACGGGUUCGAGUCCCGUACGGAACG [G25C A36G G48A] here?
The yeast fitness was 0.571.

With GUUCCGUUGGCGUAAUGGUAACGCAUCUCCCUGCUAAGGAGGAGACUGCAGAUUCGAGUCCCGUACGGAACG [G25A C33G A42G G50A G52A] as the variant, how does the yeast fitness read?
The yeast fitness was at most 0.5.

With GUUCCGUUGGCGUAAUGGUAACGCCUCUCCCUCCUAAGGAGAAGACUGCGGGUUCGAGUCCCGUUCGGAACG [G25C A65U] as the variant, how does the yeast fitness read?
Its yeast fitness is 1.03.

For GUUCCGUUGGCGUAAUGGUAACGCAUCUCCCUCCUAAGGAAAAGACUGCGGGUUCGAGUCCCGUACGGAACG [G25A G41A], which yeast fitness is on record?
Its yeast fitness is 0.822.

Which yeast fitness does the source give for GUUCCGUUGGCGUAAUGGUAACGCAUCUCCCUCAUCAGGAGAAGACUGCGGGUUCGAGUCCCGUACGGAACG [G25A C34A A36C] here?
Its yeast fitness is 0.587.

Which yeast fitness does the source give for GUUCCGUUGGCGUAAUGGUAACGCAUCUCCCUCCUAAGGAAAAGACUGCGGCUUCGAGUCCCGUACGGAACG [G25A G41A G52C] here?
The yeast fitness was at most 0.5.

Which yeast fitness does the source give for GUUCCGUUGGCGUAAUGGUAACGCCUCUCCCUCCUAGGGAGACGACUGCGGGUUGGAGUCCCGUACGAAACG [G25C A37G A43C C55G G68A] here?
The yeast fitness was at most 0.5.

Which yeast fitness does the source give for GUUCCGUUGGCGUAAUGGUAACGCAUCUCCCUCCCAAGGAGAGGACUGCGGGUUCGAGUCCCGUACGGAACG [G25A U35C A43G] here?
Its yeast fitness is at most 0.5.

For GUUCCGUUGGCGUAAUGGUAACGCCUCUCCCUCCUAUGGAGAAGACUGCGGGUUCGAGUCCCGUACGGAACG [G25C A37U], which yeast fitness is on record?
Its yeast fitness is 0.56.

Which yeast fitness does the source give for GUUCCGUUGGCGUAAUGGUAACGCCUGUCGCUCCUAAGGAGAAGACUGCGGGUUCGAGUACCGUACGGAACG [G25C C27G C30G C60A] here?
Its yeast fitness is at most 0.5.

With GUUCCGUUGGCGUAAUGGUAACGCCUAUCCCUCCUAAGGAGAAGACUGCGGGUUCGAGUCCCGUACGGAACG [G25C C27A] as the variant, how does the yeast fitness read?
The yeast fitness was 0.678.

With GUUCCGUUGGCGUAAUGGUAACGCCUCUCCCUCCUAAGGCGAAGACUGCGGGUUCGAGUCCAGUACGGAACG [G25C A40C C62A] as the variant, how does the yeast fitness read?
The yeast fitness was 0.675.

With GUUCCGUUGGCGUAAUGGUAACGCAUCUCCCUCCUAAGGAGAAGACUGCGGGUUCAAGUCCCGUACGGCACG [G25A G56A A69C] as the variant, how does the yeast fitness read?
The yeast fitness was 0.773.

With GUUCCGUUGGCGUAAUGGUAACGCAUCUCCCUCCUAAGGAGAAGACUGAGGGUUCGAGUCCCGUACGCAACG [G25A C49A G68C] as the variant, how does the yeast fitness read?
Its yeast fitness is at most 0.5.

For GUUCCGUUGGCGUAAUGGUAACGCAACUCCCUCCUAAGGAGAAGACUGCGGGUUCGAGUCCCGUACGGAACG [G25A U26A], which yeast fitness is on record?
Its yeast fitness is 0.839.

With GUUCCGUUGGCGUAAUGGUAACGCAUCUCCCUCAUCAGGAGAAGACUGCGCGUUCGAGUCCCGUACGGAACG [G25A C34A A36C G51C] as the variant, how does the yeast fitness read?
Its yeast fitness is at most 0.5.

Which yeast fitness does the source give for GUUCCGUUGGCGUAAUGGUAACGCAUCUCCCUCCUAAGGAGAAGACUGCGGGUUCGAGUCCCGUAGGGAACG [G25A C66G] here?
Its yeast fitness is 0.962.

Which yeast fitness does the source give for GUUCCGUUGGCGUAAUGGUAACGCAUCUCCCUCCUAAGGAGAAGACUGCGGGUUCCAGUCCCGUACGGAACG [G25A G56C] here?
The yeast fitness was 0.711.

For GUUCCGUUGGCGUAAUGGUAACGCAUCUCCCUCCUAAGGAGAAGACUGGGGGUUCGAGUCCCGUACGGAACG [G25A C49G], which yeast fitness is on record?
The yeast fitness was 0.981.

Which yeast fitness does the source give for GUUCCGUUGGCGUAAUGGUAACGCCUCUCCCUCCUAAGGAGGAGACUGCGGGUUCGAGUCCCGUACGAAACG [G25C A42G G68A] here?
Its yeast fitness is 0.621.

For GUUCCGUUGGCGUAAUGGUAACGCCUCUCCCUCCUAAGGCGAAGACUGCGGGUUCGAGUCCCGUACGCAACG [G25C A40C G68C], which yeast fitness is on record?
The yeast fitness was 0.645.
